Results reported in ChEMBL document CHEMBL4819034, “Tricyclic-Carbocyclic RORγt Inverse Agonists-Discovery of BMS-986313” (J Med Chem, 2021).

What was measured:
[1] = Metabolic stability in mouse liver microsomes assessed as parent compound remaining; assay type: ADME, Microsome
Procedure, shortened: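 Test compound at 0.5 μM initial concentration incubated with human, mouse or rat liver microsomes (protein 1 mg/mL). Metabolic stability reported as percent of parent compound remaining after incubation.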

[2] = Half life in mouse liver microsomes; assay type: ADME, Microsome
Procedure, shortened: (§1)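 Liver microsome half-life (min) measured in human, mouse, rat, dog and cyno liver microsomes.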

[3] = Half life in dog liver microsomes; assay type: ADME, Canis lupus familiaris, Microsome; procedure, shortened: as §1
[4] = Half life in cynomolgus monkey liver microsomes; assay type: ADME, Macaca fascicularis, Microsome; procedure, shortened: as §1
[5] = target: T1, Nuclear receptor ROR-alpha (Homo sapiens, UniProt P35398); experiment: Inverse agonist activity at Gal4-fused RORalpha (unknown origin)
T1 sequence (P35398 whole entry): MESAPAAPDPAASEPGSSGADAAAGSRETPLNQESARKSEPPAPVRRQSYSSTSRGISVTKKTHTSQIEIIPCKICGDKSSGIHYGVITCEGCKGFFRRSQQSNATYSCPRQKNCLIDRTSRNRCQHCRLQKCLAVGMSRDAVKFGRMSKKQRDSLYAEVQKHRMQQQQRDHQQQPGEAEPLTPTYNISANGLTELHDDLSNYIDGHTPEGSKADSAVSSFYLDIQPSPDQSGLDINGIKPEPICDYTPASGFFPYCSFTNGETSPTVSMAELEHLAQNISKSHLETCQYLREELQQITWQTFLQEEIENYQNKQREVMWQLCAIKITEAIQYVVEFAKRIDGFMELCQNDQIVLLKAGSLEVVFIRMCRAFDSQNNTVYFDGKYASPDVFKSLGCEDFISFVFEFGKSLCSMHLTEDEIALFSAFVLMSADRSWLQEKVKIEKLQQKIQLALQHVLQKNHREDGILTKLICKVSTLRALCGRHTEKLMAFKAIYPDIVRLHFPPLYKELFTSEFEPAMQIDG

[6] = Protein binding in mouse assessed as unbound fraction; assay type: ADME
Cytochrome P450 1A2 = target: T2, Cytochrome P450 1A2 (Homo sapiens, UniProt P05177); experiment: Inhibition of CYP1A2 (unknown origin); assay type: ADME
T2 sequence (P05177 whole entry): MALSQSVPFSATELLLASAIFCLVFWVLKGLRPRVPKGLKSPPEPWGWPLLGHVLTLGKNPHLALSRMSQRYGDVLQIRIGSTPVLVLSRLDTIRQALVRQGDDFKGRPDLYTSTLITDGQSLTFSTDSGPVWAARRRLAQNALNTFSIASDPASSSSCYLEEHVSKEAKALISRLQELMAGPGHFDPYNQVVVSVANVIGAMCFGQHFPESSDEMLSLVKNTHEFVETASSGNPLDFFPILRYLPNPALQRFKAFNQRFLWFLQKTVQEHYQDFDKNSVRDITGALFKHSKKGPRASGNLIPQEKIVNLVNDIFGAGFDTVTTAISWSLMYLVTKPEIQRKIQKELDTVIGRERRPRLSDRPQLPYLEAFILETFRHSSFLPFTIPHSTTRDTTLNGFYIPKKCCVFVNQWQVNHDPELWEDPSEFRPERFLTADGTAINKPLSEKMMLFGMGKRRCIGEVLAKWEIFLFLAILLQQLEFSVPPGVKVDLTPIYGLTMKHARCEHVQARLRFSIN

Cytochrome P450 2D6 = Cytochrome P450 2D6 (Homo sapiens, UniProt P10635); experiment: Inhibition of CYP2D6 (unknown origin); assay type: ADME
Cytochrome P450 3A4 = Cytochrome P450 3A4 (Homo sapiens, UniProt P08684); experiment: Inhibition of CYP3A4 (unknown origin); assay type: ADME
Cytochrome P450 2C8 = target: T3, Cytochrome P450 2C8 (Homo sapiens, UniProt P10632); experiment: Inhibition of CYP2C8 (unknown origin); assay type: ADME
T3 sequence (P10632 whole entry): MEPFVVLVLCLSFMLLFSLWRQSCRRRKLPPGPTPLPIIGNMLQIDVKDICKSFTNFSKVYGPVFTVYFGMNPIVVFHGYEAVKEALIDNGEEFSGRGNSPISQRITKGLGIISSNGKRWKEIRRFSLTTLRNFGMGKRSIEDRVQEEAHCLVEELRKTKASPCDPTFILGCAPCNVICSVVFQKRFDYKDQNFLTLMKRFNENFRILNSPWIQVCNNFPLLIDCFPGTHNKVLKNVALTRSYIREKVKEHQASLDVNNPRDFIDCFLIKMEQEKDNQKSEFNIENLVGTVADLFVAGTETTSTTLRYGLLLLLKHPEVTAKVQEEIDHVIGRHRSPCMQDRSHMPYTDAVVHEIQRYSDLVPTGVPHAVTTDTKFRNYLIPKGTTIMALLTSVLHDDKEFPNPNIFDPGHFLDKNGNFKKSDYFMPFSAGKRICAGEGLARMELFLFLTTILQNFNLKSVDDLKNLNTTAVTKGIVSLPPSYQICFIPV

Cytochrome P450 2C19 = Cytochrome P450 2C19 (Homo sapiens, UniProt P33261); experiment: Inhibition of CYP2C19 (unknown origin); assay type: ADME
[7] = Volume of distribution at steady state in mouse at 2 mg/kg, iv; assay type: ADME, organism-based; conditions: in vivo, read-out: Vdss
Procedure, shortened: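 Single intravenous dose: mouse and rat 2 mg/kg, dog and cynomolgus 1 mg/kg. Steady-state volume of distribution was derived from the IV arm. Values are means from three or more animals.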

[8] = Oral bioavailability in mouse at 4 mg/kg; assay type: ADME, organism-based; conditions: in vivo
Procedure, shortened: (§2)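 Single-dose PK, IV and PO. Doses: mouse and rat 2 mg/kg IV / 4 mg/kg PO; dog and cyno 1 mg/kg IV, with 1 or 2 mg/kg PO.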

[9] = Clearance in dog at 1 mg/kg, iv; assay type: ADME, organism-based, Canis lupus familiaris; conditions: in vivo; procedure, shortened: as §2
[10] = Cmax in dog at 2 mg/kg, po; assay type: ADME, organism-based, Canis lupus familiaris; parameters: route oral, dose 2 mg/kg; conditions: in vivo; procedure, shortened: as §2
[11] = Oral bioavailability in dog at 2 mg/kg; assay type: ADME, organism-based, Canis lupus familiaris; conditions: in vivo; procedure, shortened: as §2
Mus musculus [12] = experiment: Protection against imiquimod-induced C57BL/6 mouse model of psoriasis assessed as inhibition of skin thickening at 10 mg/kg, po BID for 7 days and measured every day for 8 days relative to control; assay type: functional; conditions: C57BL/6, po, 168 h, time 7 day
Mus musculus [13] = experiment: Protection against imiquimod-induced C57BL/6 mouse model of psoriasis assessed as reduction in IL-17A mRNA levels at 5 mg/kg, po BID for 7 days by RT-PCR analysis relative to control; assay type: functional; parameters: scale not given: the % may be the effect or the level left; conditions: time 7 day
Mus musculus [14] = experiment: Protection against imiquimod-induced C57BL/6 mouse model of psoriasis assessed as reduction in IL-17A mRNA levels at 10 mg/kg, po BID for 7 days by RT-PCR analysis relative to control; assay type: functional; parameters: scale not given: the % may be the effect or the level left; conditions: time 7 day
Mus musculus [15] = experiment: Protection against imiquimod-induced C57BL/6 mouse model of psoriasis assessed as reduction in IL-17F mRNA levels at 5 mg/kg, po BID for 7 days by RT-PCR analysis relative to control; assay type: functional; parameters: scale not given: the % may be the effect or the level left; conditions: time 7 day
Mus musculus [16] = experiment: Protection against recombinant human IL23-induced acanthosis C57BL/6 mouse model assessed as change in ear thickness score at 15 mg/kg, po BID for 10 days and measured every other day relative to control; assay type: functional; conditions: time 10 day
Procedure, shortened: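 IL-23 was injected into the ear of C57BL/6 mice to induce dermal inflammation and epidermal hyperplasia. Ear thickness was measured at baseline on day 0, then as % change every other day before each next ear injection. Oral dosing was BID.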

Sequence of Cytochrome P450 2C19 (P33261 whole entry): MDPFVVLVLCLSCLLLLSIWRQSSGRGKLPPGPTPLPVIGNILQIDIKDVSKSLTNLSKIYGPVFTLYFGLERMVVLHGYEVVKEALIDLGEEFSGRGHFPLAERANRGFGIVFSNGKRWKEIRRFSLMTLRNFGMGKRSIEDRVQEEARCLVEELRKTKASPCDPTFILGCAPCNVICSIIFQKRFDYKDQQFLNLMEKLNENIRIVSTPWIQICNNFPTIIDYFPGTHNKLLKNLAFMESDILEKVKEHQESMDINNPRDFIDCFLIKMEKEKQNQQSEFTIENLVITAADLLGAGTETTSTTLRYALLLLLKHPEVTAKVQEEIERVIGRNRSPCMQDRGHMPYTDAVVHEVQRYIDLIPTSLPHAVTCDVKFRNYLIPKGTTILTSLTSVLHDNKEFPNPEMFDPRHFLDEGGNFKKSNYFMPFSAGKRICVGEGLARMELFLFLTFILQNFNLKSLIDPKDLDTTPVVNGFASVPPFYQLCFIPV
Sequence of Cytochrome P450 2D6 (P10635 whole entry): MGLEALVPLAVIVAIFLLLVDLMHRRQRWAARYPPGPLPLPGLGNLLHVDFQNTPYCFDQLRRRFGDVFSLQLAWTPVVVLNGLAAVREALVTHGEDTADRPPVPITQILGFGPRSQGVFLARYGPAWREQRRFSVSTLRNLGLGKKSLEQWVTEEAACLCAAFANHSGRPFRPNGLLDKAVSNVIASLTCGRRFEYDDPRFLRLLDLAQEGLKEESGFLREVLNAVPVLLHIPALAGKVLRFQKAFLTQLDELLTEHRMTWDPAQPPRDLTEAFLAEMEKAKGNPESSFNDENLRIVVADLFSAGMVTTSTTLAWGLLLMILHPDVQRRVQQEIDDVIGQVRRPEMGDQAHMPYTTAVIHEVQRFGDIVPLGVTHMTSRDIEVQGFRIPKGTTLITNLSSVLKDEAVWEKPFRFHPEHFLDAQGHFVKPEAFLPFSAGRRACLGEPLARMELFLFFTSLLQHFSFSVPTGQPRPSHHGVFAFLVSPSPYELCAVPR
Sequence of Cytochrome P450 3A4 (P08684 whole entry): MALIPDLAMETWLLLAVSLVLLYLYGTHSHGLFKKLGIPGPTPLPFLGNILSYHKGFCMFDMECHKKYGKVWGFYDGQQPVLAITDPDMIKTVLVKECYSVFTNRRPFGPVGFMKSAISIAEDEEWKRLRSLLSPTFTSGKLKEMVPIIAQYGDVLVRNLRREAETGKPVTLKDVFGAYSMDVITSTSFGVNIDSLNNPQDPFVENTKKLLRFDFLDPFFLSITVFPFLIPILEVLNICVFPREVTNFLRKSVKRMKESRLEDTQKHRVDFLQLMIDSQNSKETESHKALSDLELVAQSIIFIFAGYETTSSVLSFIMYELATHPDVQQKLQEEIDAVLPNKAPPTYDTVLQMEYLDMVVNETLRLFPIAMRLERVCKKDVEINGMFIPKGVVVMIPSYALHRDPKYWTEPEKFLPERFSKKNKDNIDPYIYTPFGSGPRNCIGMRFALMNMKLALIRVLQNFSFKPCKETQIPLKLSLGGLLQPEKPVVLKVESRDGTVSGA

Stabilty [1]: 92%
half-life [2]: 120 min
half-life [3]: 120 min
half-life [4]: 120 min
EC50 [5]: > 10 µM
fraction unbound [6]: 0.006
IC50 (Cytochrome P450 1A2): 20 µM
IC50 (Cytochrome P450 2D6): 20 µM
IC50 (Cytochrome P450 3A4): 11 µM
IC50 (Cytochrome P450 2C8): 12 µM
IC50 (Cytochrome P450 2C19): 19 µM
Vd [7]: 3 L/kg
bioavailability [8]: 100%
clearance [9]: 0.8 mL/min/kg
Cmax [10]: 1300 nM
bioavailability [11]: 83%
SMILES: CC(C)(O)C(=O)N[C@@H]1CC[C@@]2(S(=O)(=O)c3ccc(F)cc3)c3ccc(C(F)(C(F)(F)F)C(F)(F)F)cc3CC[C@@H]12
inhibition in vivo at 10 mg/kg (Mus musculus [12]): 39.6%
Activity (Mus musculus [13]): 75.9%
Activity (Mus musculus [14]): 76.7%
Activity (Mus musculus [15]): 79.2%
Activity (Mus musculus [16]): 66.8%
